Test results from ChEMBL document CHEMBL4411292, “Boronate, trifluoroborate, sulfone, sulfinate and sulfonate congeners of oseltamivir carboxylic acid: Synthesis and anti-influenza activity” (Eur J Med Chem, 2019).
Active and inactive are the calls of the source. The calls are words filed in the database; no cut-off is given here.

Key:
[1] = Cytotoxicity against MDCK cells assessed as reduction in cell viability after 48 hrs by CellTiter 96 aqueous non-radioactive cell proliferation assay; format: cell-based, Canis lupus familiaris; details: dog
How it was run: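 Uninfected MDCK cells at 1 × 10^5 cells/mL were exposed to inhibitor at varied concentrations for 48 h at 37 °C, 5.0% CO2. Viability was read with CellTiter 96 AQueous reagent (15 min, absorbance at 490 nm). CC50 was derived by curve fitting as for EC50.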

Influenza A virus = test: Antiviral activity against Influenza A virus (A/WSN/1933(H1N1)) infected in MDCK cells assessed as reduction in virus-induced cytopathic effect after 48 hrs by CellTiter 96 aqueous non-radioactive cell proliferation assay; format: functional, organism-based
How it was run: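 MDCK cells (DMEM with 10% FBS, 37 °C, 5% CO2) were seeded at 1 × 10^5 cells/mL and infected with 100 TCID50 of A/WSN/33 premixed with inhibitor at varied concentrations. Incubation was 48 h at 37 °C, 5.0% CO2. Viability was read with CellTiter 96 AQueous reagent (15 min, A490). EC50 was fitted from % CPE vs concentration, as mean ± SD of three experiments.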

[2] = biological target: Neuraminidase (Influenza A virus (A/Puerto Rico/8/1934(H1N1))) (UniProt P03468); test: Irreversible inhibition of influenza A virus (A/WSN/1933(H1N1)) neuraminidase using MUNANA as fluorogenic substrate preincubated up to 48 hrs followed by substrate addition and measured after 15 mins by fluorometric assay
Sequence of Neuraminidase (Influenza A virus (A/Puerto Rico/8/1934(H1N1))) (P03468 whole entry): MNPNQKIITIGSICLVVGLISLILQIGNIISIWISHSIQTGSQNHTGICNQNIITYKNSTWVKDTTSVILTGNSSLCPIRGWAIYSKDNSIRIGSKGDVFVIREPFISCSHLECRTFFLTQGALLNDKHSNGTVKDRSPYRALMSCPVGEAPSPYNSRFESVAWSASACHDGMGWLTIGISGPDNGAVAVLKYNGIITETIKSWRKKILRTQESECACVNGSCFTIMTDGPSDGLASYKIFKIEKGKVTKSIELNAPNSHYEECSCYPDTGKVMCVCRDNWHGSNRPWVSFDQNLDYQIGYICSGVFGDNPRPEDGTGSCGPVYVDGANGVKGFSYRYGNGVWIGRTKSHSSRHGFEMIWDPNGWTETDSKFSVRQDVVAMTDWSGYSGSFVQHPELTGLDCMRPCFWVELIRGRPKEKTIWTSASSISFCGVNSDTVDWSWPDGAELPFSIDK

Compound | CC50 at 48 h [1] [nM] | EC50 (Influenza A virus) [nM] | inhibition [2]
CCC(CC)O[C@@H]1C=C([S+]([O-])O)C[C@H](N)[C@H]1NC(C)=O (stereo not given in full) | > 100000 | 48 | –
CCC(CC)O[C@@H]1C=C(S(=O)(=O)O)C[C@H](N)[C@H]1NC(C)=O | > 100000 | 14 | –
CCC(CC)O[C@@H]1C=C(S(=O)(=O)OCCCc2ccccc2)C[C@H](NC(=N)N)[C@H]1NC(C)=O | > 100000 | 24 | –
CCC(CC)O[C@@H]1C=C(S(C)(=O)=O)C[C@H](N)[C@H]1NC(C)=O | – | 1200 | –
CCC(CC)O[C@@H]1C=C(C(=O)O)C[C@H](N)[C@H]1NC(C)=O [OSELTAMIVIR CARBOXYLATE] | – | 28 | –
CCC(CC)O[C@@H]1C=C(B(O)O)C[C@H](N)[C@H]1NC(C)=O | – | 1700 | inactive
CCC(CC)O[C@@H]1C=C([B-](F)(F)F)C[C@H](NC(=N)N)[C@H]1NC(C)=O | – | 270 | inactive
CCC(CC)O[C@@H]1C=C(B(O)O)C[C@H](NC(=N)N)[C@H]1NC(C)=O | – | 580 | inactive
CCC(CC)O[C@@H]1C=C([S+]([O-])O)C[C@H](NC(=N)N)[C@H]1NC(C)=O (stereo not given in full) | > 100000 | 7.8 | –
CCC(CC)O[C@@H]1C=C(S(=O)(=O)CCc2ccncc2)C[C@H](N)[C@H]1NC(C)=O | – | 1500 | –
CCC(CC)O[C@@H]1C=C(S(=O)(=O)O)C[C@H](NC(=N)N)[C@H]1NC(C)=O | > 100000 | 2.2 | –
CCC(CC)O[C@@H]1C=C(S(=O)(=O)OCCCc2ccccc2)C[C@H](N)[C@H]1NC(C)=O | – | 280 | –
CCC(CC)O[C@@H]1C=C([B-](F)(F)F)C[C@H](N)[C@H]1NC(C)=O | – | 860 | inactive
CCCCOS(=O)(=O)C1=C[C@@H](OC(CC)CC)[C@H](NC(C)=O)[C@@H](N)C1 | – | 190 | –
CCC(CC)O[C@@H]1C=C(S(=O)(=O)CCc2ccncc2)C[C@H](NC(=N)N)[C@H]1NC(C)=O | > 100000 | 100 | –
CCC(CC)O[C@@H]1C=C(C(=O)O)C[C@H](NC(=N)N)[C@H]1NC(C)=O | – | 14 | –
CCCCOS(=O)(=O)C1=C[C@@H](OC(CC)CC)[C@H](NC(C)=O)[C@@H](NC(=N)N)C1 | > 100000 | 31 | –
CCC(CC)O[C@@H]1C=C(S(C)(=O)=O)C[C@H](NC(=N)N)[C@H]1NC(C)=O | > 100000 | 46 | –
